Experimental data from different studies.
Lines come from different studies, so protocols differ. pIC50: −log10 of the molar value. Converted amounts (≈) assume the structure as drawn.

| Compound | tested on | test | system | conditions | endpoint | value |
| --- | --- | --- | --- | --- | --- | --- |
| N#Cc1ccc(-c2cc(COc3cc(C(F)(F)F)nc4ccccc34)on2)cc1 | DND41 | cell growth or viability, MTS |  | 72 h | pIC50 | 4.36 |
| OC(Cn1cncn1)(Cn1cncn1)c1ccc(F)cc1F | Candida tropicalis | microbial growth, broth dilution | CGMCC2 | 48 h | MIC | 2 µM |
| CC(=O)NC[C@H]1CN(c2ccc(N3CCOCC3)c(F)c2)C(=O)O1 | Streptococcus agalactiae | microbial growth |  | clinical isolate | MIC90 | 1 µg/mL (≈ 2.96 µM) |
| CC(=O)N1CCN(c2ccc(OCC3COC(Cn4ccnc4)(c4ccc(Cl)cc4Cl)O3)cc2)CC1 (stereo not shown) | Candida tropicalis | microbial growth, broth dilution | ATCC13803 | 48 h | MIC | 8 µg/mL |
| FC(F)(F)c1cc(OCc2cc(-c3ccccc3)no2)c2ccccc2n1 | DND41 | cell growth or viability, MTS |  | 72 h | pIC50 | 4.19 |
| CN[C@H](CC(C)C)C(=O)N[C@H]1C(=O)N[C@@H](CC(N)=O)C(=O)N[C@H]2C(=O)N[C@H]3C(=O)N[C@H](C(=O)N[C@H](C(=O)O)c4cc(O)cc(O)c4-c4cc3ccc4O)[C@H](O)c3ccc(c(Cl)c3)Oc3cc2cc(c3O[C@@H]2O[C@H](CO)[C@@H](O)[C@H](O)[C@H]2O[C@H]2C[C@](C)(N)[C@H](O)[C@H](C)O2)Oc2ccc(cc2Cl)[C@H]1O | Streptococcus agalactiae | microbial growth |  | clinical isolate | MIC90 | 0.5 µg/mL (≈ 0.345 µM) |
| CC(=O)ON=C1C=CC(=C(C#N)c2ccccc2)C=C1 | Candida tropicalis | microbial growth, broth dilution | ATCC13803 | 48 h | MIC | 2 µg/mL |
| CC[C@H]1OC(=O)[C@H](C)[C@@H](O[C@H]2C[C@@](C)(OC)[C@@H](O)[C@H](C)O2)[C@H](C)[C@@H](O[C@@H]2O[C@H](C)C[C@H](N(C)C)[C@H]2O)[C@](C)(O)C[C@@H](C)/C(=N\OCOCCOC)[C@H](C)[C@@H](O)[C@]1(C)O | Streptococcus agalactiae | microbial growth |  | clinical isolate | MIC90 | 8 µg/mL (≈ 9.56 µM) |
| O=c1cc(OCc2cc(-c3ccc(Cl)cc3Cl)no2)c2ccccc2o1 | DND41 | cell growth or viability, MTS |  | 72 h | pIC50 | < 4.00 |
| N#CC(=C1C=CC(=NOC(=O)OCc2ccccc2)C=C1)c1ccccc1 | Candida tropicalis | microbial killing, broth dilution | ATCC13803 | 48 h | MFC | 256 µg/mL (≈ 718 µM) |
